From ChEMBL document CHEMBL5042469, “Unique Molecular Interaction with the Histone Deacetylase 6 Catalytic Tunnel: Crystallographic and Biological Characterization of a Model Chemotype” (J Med Chem, 2021)

What was measured:
[1] = Stability in mouse plasma assessed as compound remaining measured after 15 mins; type: ADME, cell-free; details: read-out: Stability
[2] = Half life in Balb/c mouse at 50 mg/kg, ip by LC-MS/MS analysis; type: ADME, organism-based; details: in vivo
How it was run: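 Male BALB/c mice received a single intraperitoneal dose from a 50 mg/mL solution in 5% DMSO, 30% PEG400, 1% Tween80 and 64% saline. Blood was collected at several time points and the compound quantified by triple-quadrupole LC-MS/MS.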

[3] = biological target: Histone deacetylase 7 (Homo sapiens, UniProt Q8WUI4); assay: Inhibition of full length human HDAC7 using FAM-labeled acetylated peptide as substrate by electrophoretic mobility shift assay
How it was run: (§1)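 Full-length human HDAC isoform enzymatic assay by electrophoretic mobility shift, using a FAM-labelled acetylated peptide substrate. […] Values are the mean of duplicate experiments with 95% confidence intervals.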

[4] = biological target: Histone deacetylase 4 (Homo sapiens, UniProt P56524); assay: Inhibition of full length human HDAC4 using FAM-labeled acetylated peptide as substrate by electrophoretic mobility shift assay; how it was run: as §1
[5] = biological target: Histone deacetylase 9 (Homo sapiens, UniProt Q9UKV0); assay: Inhibition of full length human HDAC9 using FAM-labeled acetylated peptide as substrate by electrophoretic mobility shift assay; how it was run: as §1
[6] = biological target: T1, Protein deacetylase HDAC6 (Homo sapiens, UniProt Q9UBN7); assay: Binding affinity to human HDAC6 by jump dilution assay
T1 sequence (Q9UBN7 whole entry): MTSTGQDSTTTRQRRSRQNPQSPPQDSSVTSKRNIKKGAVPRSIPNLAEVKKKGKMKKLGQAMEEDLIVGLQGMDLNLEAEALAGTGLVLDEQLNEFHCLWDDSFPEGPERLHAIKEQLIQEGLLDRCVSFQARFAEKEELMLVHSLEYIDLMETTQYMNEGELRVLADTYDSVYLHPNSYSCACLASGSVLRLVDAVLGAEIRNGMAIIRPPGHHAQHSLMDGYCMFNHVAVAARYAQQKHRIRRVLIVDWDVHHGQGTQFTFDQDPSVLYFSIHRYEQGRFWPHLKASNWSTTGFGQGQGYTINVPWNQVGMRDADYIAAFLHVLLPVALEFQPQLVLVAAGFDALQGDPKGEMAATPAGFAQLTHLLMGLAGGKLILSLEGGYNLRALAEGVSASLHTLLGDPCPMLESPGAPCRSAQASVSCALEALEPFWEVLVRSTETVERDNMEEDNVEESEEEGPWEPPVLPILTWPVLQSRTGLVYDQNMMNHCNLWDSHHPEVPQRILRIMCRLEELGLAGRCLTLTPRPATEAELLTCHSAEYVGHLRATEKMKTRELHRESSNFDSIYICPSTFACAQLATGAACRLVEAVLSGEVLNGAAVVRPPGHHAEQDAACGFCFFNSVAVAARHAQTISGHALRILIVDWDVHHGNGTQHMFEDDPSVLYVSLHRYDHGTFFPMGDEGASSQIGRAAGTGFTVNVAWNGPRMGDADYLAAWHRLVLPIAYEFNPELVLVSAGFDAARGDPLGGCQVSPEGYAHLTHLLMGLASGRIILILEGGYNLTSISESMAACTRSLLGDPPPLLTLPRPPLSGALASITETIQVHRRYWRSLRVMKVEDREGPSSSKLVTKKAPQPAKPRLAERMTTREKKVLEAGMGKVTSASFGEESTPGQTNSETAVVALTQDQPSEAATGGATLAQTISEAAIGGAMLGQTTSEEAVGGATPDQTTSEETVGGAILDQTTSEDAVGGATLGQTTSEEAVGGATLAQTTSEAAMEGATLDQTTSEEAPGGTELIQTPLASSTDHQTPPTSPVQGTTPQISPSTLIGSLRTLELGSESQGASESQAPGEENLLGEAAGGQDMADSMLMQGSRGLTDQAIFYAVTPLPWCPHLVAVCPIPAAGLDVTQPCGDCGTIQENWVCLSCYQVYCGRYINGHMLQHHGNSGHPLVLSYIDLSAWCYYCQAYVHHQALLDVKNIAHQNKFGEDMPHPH

[7] = Stability in human whole blood assessed as compound remaining measured after 30 mins; type: ADME, tissue-based; details: read-out: Stability
[8] = test system: MV4-11; assay: Induction of apoptosis in human MV4-11 cells assessed as viable cells at 1 uM incubated for 15 mins by Annexin-V/FITC staining based FACS analysis (reference value: 84.58%); type: functional; details: MV4-11, 0.25 h, read-out: Activity
How it was run: (§2)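 MV4-11 cells were dosed, then washed twice in cold PBS and resuspended in binding buffer at 1×10^6 cells/mL. Cells were stained with FITC-annexin V and propidium iodide for 15 min in the dark, diluted with binding buffer and analysed by flow cytometry within 1 h. Quadrants: LL viable, LR early apoptotic, UR late apoptotic. Duplicate experiments averaged; DMSO control.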

[9] = test system: MV4-11; assay: Induction of apoptosis in human MV4-11 cells assessed as early apoptotic cells at 0.50 uM incubated for 15 mins by Annexin-V/FITC staining based FACS analysis (reference value: 7.28%); type: functional; details: dose 0.5 µM, 0.25 h; how it was run: as §2
[10] = test system: MV4-11; assay: Induction of apoptosis in human MV4-11 cells assessed as late apoptotic cells at 4 uM incubated for 15 mins by Annexin-V/FITC staining based FACS analysis (reference value: 4.36%); type: functional; details: 0.25 h; how it was run: as §2
[11] = test system: MV4-11; assay: Induction of apoptosis in human MV4-11 cells assessed as viable cells at 2 uM incubated for 15 mins by Annexin-V/FITC staining based FACS analysis (reference value: 84.58%); type: functional; details: MV4-11, 0.25 h, read-out: Activity; how it was run: as §2
[12] = test system: MV4-11; assay: Induction of apoptosis in human MV4-11 cells assessed as early apoptotic cells at 4 uM incubated for 15 mins by Annexin-V/FITC staining based FACS analysis (reference value: 7.28%); type: functional; details: 0.25 h; how it was run: as §2
[13] = test system: MV4-11; assay: Induction of apoptosis in human MV4-11 cells assessed as late apoptotic cells at 0.50 uM incubated for 15 mins by Annexin-V/FITC staining based FACS analysis (reference value: 4.36%); type: functional; details: dose 0.5 µM, 0.25 h; how it was run: as §2
[14] = test system: MV4-11; assay: Induction of apoptosis in human MV4-11 cells assessed as late apoptotic cells at 0.25 uM incubated for 15 mins by Annexin-V/FITC staining based FACS analysis (reference value: 4.36%); type: functional; how it was run: as §2

Histone deacetylase 7, sequence (Q8WUI4 whole entry, canonical isoform): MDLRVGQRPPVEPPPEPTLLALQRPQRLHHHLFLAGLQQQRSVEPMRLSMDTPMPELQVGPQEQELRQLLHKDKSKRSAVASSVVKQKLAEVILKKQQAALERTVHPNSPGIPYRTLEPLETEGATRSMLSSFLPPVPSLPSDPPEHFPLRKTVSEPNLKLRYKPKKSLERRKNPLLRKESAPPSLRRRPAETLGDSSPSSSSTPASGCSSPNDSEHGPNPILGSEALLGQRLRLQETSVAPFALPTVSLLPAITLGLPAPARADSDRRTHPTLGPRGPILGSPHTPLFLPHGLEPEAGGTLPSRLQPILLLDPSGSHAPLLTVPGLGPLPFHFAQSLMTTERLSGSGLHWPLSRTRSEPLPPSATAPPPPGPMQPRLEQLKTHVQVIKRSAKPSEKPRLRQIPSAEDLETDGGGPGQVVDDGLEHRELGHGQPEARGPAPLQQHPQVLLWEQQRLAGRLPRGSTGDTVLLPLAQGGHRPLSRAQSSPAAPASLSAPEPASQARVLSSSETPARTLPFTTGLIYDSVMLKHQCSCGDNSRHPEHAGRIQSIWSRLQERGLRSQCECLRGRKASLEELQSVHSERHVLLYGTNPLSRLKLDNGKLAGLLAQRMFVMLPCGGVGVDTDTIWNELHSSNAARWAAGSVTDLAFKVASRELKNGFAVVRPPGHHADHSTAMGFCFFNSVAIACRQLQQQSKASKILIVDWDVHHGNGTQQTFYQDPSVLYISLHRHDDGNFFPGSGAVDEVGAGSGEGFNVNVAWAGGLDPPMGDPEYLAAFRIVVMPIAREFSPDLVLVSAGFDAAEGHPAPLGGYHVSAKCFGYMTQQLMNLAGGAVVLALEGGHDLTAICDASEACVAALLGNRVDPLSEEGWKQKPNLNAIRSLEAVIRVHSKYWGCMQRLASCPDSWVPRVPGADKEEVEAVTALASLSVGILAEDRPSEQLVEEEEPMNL
Histone deacetylase 9, sequence (Q9UKV0 whole entry): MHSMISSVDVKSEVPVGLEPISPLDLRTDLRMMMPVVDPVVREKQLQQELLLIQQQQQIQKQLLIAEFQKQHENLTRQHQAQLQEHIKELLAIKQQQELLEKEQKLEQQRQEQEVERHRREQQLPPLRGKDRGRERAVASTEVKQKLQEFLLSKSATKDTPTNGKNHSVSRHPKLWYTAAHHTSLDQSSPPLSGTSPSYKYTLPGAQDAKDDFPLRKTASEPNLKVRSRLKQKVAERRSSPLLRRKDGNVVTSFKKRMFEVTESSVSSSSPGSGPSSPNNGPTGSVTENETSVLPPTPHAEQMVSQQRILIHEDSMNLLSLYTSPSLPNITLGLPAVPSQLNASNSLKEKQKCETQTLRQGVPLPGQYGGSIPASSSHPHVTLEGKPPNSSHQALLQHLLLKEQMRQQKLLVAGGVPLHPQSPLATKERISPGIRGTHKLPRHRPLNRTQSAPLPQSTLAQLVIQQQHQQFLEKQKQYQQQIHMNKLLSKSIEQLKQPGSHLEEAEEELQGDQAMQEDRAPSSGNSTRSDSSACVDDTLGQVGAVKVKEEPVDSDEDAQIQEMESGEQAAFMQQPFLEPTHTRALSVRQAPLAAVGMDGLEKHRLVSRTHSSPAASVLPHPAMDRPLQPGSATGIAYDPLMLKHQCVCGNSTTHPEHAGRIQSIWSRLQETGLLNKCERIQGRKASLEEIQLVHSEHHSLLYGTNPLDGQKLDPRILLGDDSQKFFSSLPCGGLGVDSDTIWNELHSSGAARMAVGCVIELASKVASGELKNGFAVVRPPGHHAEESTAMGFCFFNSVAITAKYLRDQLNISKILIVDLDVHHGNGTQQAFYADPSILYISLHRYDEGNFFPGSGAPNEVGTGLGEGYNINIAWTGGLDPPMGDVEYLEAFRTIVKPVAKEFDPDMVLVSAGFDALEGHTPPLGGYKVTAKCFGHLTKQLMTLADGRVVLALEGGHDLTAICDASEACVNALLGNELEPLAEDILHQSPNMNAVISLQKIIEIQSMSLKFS
Histone deacetylase 4, sequence (P56524 whole entry): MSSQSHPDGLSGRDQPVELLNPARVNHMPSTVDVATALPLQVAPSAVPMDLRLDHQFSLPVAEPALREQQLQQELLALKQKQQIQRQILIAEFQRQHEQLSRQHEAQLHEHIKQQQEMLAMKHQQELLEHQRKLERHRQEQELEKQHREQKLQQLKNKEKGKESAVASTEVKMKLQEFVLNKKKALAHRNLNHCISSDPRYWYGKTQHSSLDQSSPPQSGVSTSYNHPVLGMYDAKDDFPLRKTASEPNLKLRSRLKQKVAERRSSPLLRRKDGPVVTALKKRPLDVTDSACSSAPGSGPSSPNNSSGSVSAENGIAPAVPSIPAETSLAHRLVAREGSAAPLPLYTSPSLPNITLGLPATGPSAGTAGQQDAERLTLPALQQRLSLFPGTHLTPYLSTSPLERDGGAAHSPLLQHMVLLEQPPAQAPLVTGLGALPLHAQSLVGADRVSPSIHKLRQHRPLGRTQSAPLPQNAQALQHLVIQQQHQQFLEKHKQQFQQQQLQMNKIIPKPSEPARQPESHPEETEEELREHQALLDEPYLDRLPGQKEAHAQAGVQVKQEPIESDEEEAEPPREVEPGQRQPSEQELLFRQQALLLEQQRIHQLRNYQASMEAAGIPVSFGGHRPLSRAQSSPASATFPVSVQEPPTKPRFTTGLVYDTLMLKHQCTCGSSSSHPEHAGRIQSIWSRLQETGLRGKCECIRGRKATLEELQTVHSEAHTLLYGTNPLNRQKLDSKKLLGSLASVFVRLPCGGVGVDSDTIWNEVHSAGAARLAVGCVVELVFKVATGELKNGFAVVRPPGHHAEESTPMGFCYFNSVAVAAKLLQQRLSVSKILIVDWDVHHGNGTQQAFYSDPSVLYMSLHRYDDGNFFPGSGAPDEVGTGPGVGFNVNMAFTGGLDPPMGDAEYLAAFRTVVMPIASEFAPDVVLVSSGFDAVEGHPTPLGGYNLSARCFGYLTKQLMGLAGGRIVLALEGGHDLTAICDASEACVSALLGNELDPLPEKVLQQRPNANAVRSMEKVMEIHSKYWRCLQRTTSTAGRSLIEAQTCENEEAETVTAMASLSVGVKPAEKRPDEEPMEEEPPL

remaining at 0.25 h [1] [%]	t1/2 [2] [h]	IC50 [3] [µM]	IC50 [4] [µM]	IC50 [5] [µM]	Ki [6] [µM]	remaining at 0.5 h [7] [%]	Compound	viability at 1 µM [8] [%]	Activity [9] [%]	Activity [10] [%]	viability at 2 µM [11] [%]	Activity [12] [%]	Activity [13] [%]	Activity [14] [%]
88.1	1.7	7.29	> 10	2.75	0.0007	80.8	O=C(NO)c1ccc(CN(Cc2cccnc2)S(=O)(=O)c2cc(F)c(F)c(F)c2F)cc1							
							O=C(CCCCCCNC(=O)c1cnc(N(c2ccccc2)c2ccccc2Cl)nc1)NO [CITARINOSTAT]	68.4	10.02	15.54	42.4	38.98	5.77	4.65
